Calls of active or inactive are those of the source. The calls are words filed in the database; no cut-off is given here.
Columns and labels:
HeLa [1] = assay: Induction of reactive oxygen species generation in human HeLa cells incubated for 3 hrs prior to H2DCFDA addition for 20 mins followed by 54 J/cm2 light irradiation by confocal scanning microscopic analysis; format: functional, cell-based
In short: (§1)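 HeLa cells were exposed to 0.004, 0.02, 0.10, 0.5 or 2.5 μM for 3 h, washed, and loaded with H2DCFDA 10 μM in PBS for 20 min at 37 °C. After washing, cells in PBS were irradiated with 54 J/cm² (λ > 590 nm) or kept dark. Fluorescence was read by confocal microscopy and by plate reader (ex 485/em 538 nm).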

[2] = Photostability of the compound in PBS containing 1% Cremophor EL/1,2-propanediol (10:3, v:v) system assessed as compound degradation irradiated with 90 mW/cm2 light; format: physicochemical; settings: buffer
[3] = Absorption property of the compound in acetonitrile assessed as absorption coefficient by UV-visible spectrophotometric method; format: physicochemical
In short: (§2)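 Electronic absorption spectra recorded by UV-visible spectrophotometry at room temperature. Solvents were chloroform, isopropanol, acetonitrile, DMF, and PBS buffer containing 1% Cremophor EL/1,2-propanediol (10:3, v:v). Chloroform data were referenced to the non-halogenated parent dye.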

[4] = Drug uptake in Balb/c nu/nu mouse xenografted with human HeLa cells at 2 mg/kg, iv measured over 10 hrs by fluorescence imaging analysis; format: ADME, organism-based; settings: in vivo
In short: (§3)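 Female Balb/c nu/nu mice bore subcutaneous HeLa tumors (5×10^6 cells, right back) and received 2 mg/kg via tail vein. Living mice were imaged under isoflurane at time points (ex 680/em 720 nm, 1 s exposure). At set times mice were euthanized and heart, liver, spleen, lungs, kidneys and tumor imaged ex vivo; ROI quantified, mean ± SD, n = 3.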

[5] = Drug uptake in human HeLa cells xenografted Balb/c nu/nu mouse lung at 2 mg/kg, iv measured within 1 hr by fluorescence imaging analysis; format: ADME, organism-based; settings: in vivo; in short: as §3
[6] = Drug uptake in human HeLa cells xenografted Balb/c nu/nu mouse kidney at 2 mg/kg, iv measured within 1 hr by fluorescence imaging analysis; format: ADME, organism-based; settings: in vivo; in short: as §3
HeLa [7] = assay: Induction of reactive oxygen species generation in human HeLa cells at 0.004 to 2.5 uM incubated for 3 hrs prior to H2DCFDA addition for 20 mins followed by 54 J/cm2 light irradiation by microplate reader analysis; format: functional, cell-based; settings: dose microM 0.004-2.5, time 3.0 hrs; in short: as §1
HeLa [8] = assay: Induction of apoptosis in human HeLa cells assessed as late apoptotic cells at 200 nM preincubated for 3 hrs followed by 27 J/cm2 light irradiation and measured after 24 hrs by Annexin-V-FITC/propidium iodide staining based flow cytometry (reference value: 5.92%); format: functional
In short: (§4)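 HeLa cells in six-well plates were exposed to compound for 3 h, irradiated (λ > 590 nm), and incubated 24 h at 37 °C. Cells were then harvested, washed with PBS, and stained with annexin V-FITC/PI for 20 min at room temperature before immediate flow cytometry. Untreated, unirradiated cells served as control.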

[9] = Stability of the compound in PBS containing 1% Cremophor EL/1,2-propanediol (10:3, v:v) system assessed as compound degradation under dark condition; format: physicochemical; settings: buffer
[10] = Absorption property of the compound in PBS containing 1% Cremophor EL/1,2-propanediol (10:3, v:v) system assessed as absorption coefficient by UV-visible spectrophotometric method; format: physicochemical; settings: buffer; in short: as §2
[11] = Induction of singlet oxygen generation in PBS containing 1% Cremophor EL/1,2-propanediol (10:3, v:v) system assessed as relative rate of DPBF degradation to MB at 1 uM irradiated with 90 mW/cm2 halogen light; format: functional
In short: (§5)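 Singlet oxygen generation measured with 1,3-diphenylisobenzofuran (DPBF) as scavenger. The decrease in DPBF absorbance at 411 nm was monitored over time during light irradiation, and the photodegradation rate was calculated.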

HeLa [12] = assay: Induction of apoptosis in human HeLa cells assessed as viable cells at 200 nM preincubated for 3 hrs followed by 54 J/cm2 light irradiation and measured after 24 hrs by Annexin-V-FITC/propidium iodide staining based flow cytometry (reference value: 90.74%); format: functional; settings: light or radiation study, read-out: Activity; in short: as §4
SW480 = assay: Phototoxicity against human SW480 cells assessed as reduction in cell viability preincubated for 3 hrs followed by 54 J/cm2 light irradiation and measured after 24 hrs by MTT assay; format: functional, cell-based; settings: SW480, light or radiation study
In short: (§6)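 PS formulated in PBS containing Cremophor EL/1,2-propanediol (10:3, v:v) after THF removal, filtered, with concentration confirmed by UV-Vis. Cells were grown in DMEM with 10% FBS and seeded at 3×10^3 per well overnight. They were incubated with PS for 3 h, irradiated at λ > 590 nm, kept 24 h at 37 °C, then given MTT (0.5 mg/mL, 4 h) with DMSO solubilization and A490 read-out.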

[13] = Drug uptake in human HeLa cells xenografted Balb/c nu/nu mouse spleen at 2 mg/kg, iv measured within 1 hr by fluorescence imaging analysis; format: ADME, organism-based; settings: in vivo; in short: as §3
HeLa [14] = assay: Induction of apoptosis in human HeLa cells assessed as necrotic cells at 200 nM preincubated for 3 hrs followed by 54 J/cm2 light irradiation and measured after 24 hrs by Annexin-V-FITC/propidium iodide staining based flow cytometry (reference value: 2.8%); format: functional; in short: as §4
HeLa [15] = assay: Phototoxicity against human HeLa cells assessed as reduction in cell viability at 125 nM preincubated for 2 hrs followed by 5.4 to 108 J/cm2 light irradiation and measured after 24 hrs by MTT assay; format: functional, cell-based
[16] = Dark toxicity in human HeLa cells assessed as reduction in cell viability after 3 hrs by MTT assay; format: cell-based
In short: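 Compound was formulated with Cremophor EL/1,2-propanediol in PBS, filtered, and its concentration confirmed by UV-Vis. HeLa cells in DMEM with 10% FBS at 37 °C, 5% CO2 were seeded at 3×10^3 cells/well and adhered overnight. Cells were exposed to graded concentrations for 3 h without light, incubated 24 h, then MTT 0.5 mg/mL for 4 h; formazan dissolved in DMSO, A490 read.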

[17] = Absorption property of the compound in N,N-dimethylformamide assessed as absorption coefficient by UV-visible spectrophotometric method; format: physicochemical; in short: as §2
[18] = Dark toxicity in human SW480 cells assessed as reduction in cell viability after 3 hrs by MTT assay; format: cell-based
HeLa [19] = assay: Induction of apoptosis in human HeLa cells assessed as late apoptotic cells at 40 nM preincubated for 3 hrs followed by 54 J/cm2 light irradiation and measured after 24 hrs by Annexin-V-FITC/propidium iodide staining based flow cytometry (reference value: 5.92%); format: functional; in short: as §4
[20] = Induction of singlet oxygen generation in N,N-dimethylformamide assessed as relative rate of DPBF degradation to MB at 1 uM irradiated with 90 mW/cm2 halogen light; format: functional; in short: as §5
HeLa [21] = assay: Phototoxicity against human HeLa cells assessed as reduction in cell viability preincubated for 3 hrs followed by 54 J/cm2 light irradiation and measured after 24 hrs by MTT assay; format: functional, cell-based; settings: light or radiation study; in short: as §6
HeLa [22] = assay: Induction of apoptosis in human HeLa cells assessed as viable cells at 200 nM preincubated for 3 hrs followed by 27 J/cm2 light irradiation and measured after 24 hrs by Annexin-V-FITC/propidium iodide staining based flow cytometry (reference value: 90.74%); format: functional; settings: light or radiation study, read-out: Activity; in short: as §4

- Stabilty [2]: Stable
- Activity [3]: 59300 M⁻¹ cm⁻¹
- Drug uptake [4]: Not Active
- Drug uptake [5]: Active
- Drug uptake [6]: Active
- Stabilty [9]: Unstable
- Activity [10]: 34000 M⁻¹ cm⁻¹
- Drug uptake [13]: Active
- Activity [17]: 59300 M⁻¹ cm⁻¹
SMILES: COc1ccc(C2=[N+]3C(=Nc4c(-c5ccccc5)cc(-c5ccc(OC)cc5)n4[B-]3(F)F)C(c3ccccc3)=C2I)cc1
- Activity (HeLa [1]): Dose-dependent effect
- Activity (HeLa [7]): Active
- Activity (HeLa [8]): 14.98%
- fold change (FC) [11]: 2.4
- viability at 0.2 µM (HeLa [12]): 8.15%
- IC50 (SW480): 86 nM
- Activity (HeLa [14]): 2.22%
- Activity (HeLa [15]): Active
- IC50 at 3 h [16]: > 50 µM
- IC50 at 3 h [18]: > 50 µM
- Activity (HeLa [19]): 10.31%
- fold change (FC) [20]: 1.3
- IC50 (HeLa [21]): 76 nM
- viability at 0.2 µM (HeLa [22]): 42.9%

Reference: ChEMBL document CHEMBL4725347, “Discovery of a Monoiodo Aza-BODIPY Near-Infrared Photosensitizer: in vitro and in vivo Evaluation for Photodynamic Therapy” (J Med Chem, 2020)
